# Experimental data published in ChEMBL document CHEMBL5131497, “Design, Synthesis, and Characterization of TNP-2198, a Dual-Targeted Rifamycin-Nitroimidazole Conjugate with Potent Activity against Microaerophilic and Anaerobic Bacterial Pathogens” (J Med Chem, 2022).
# Columns and labels:
# Bacteroides fragilis = experiment: Antibacterial activity against metronidazole-resistant Bacteroides fragilis MMX 3387; type: functional
# Clostridioides difficile [1] = experiment: Antibacterial activity against rifampicin-resistant Clostridioides difficile harboring rpoBQ489K mutant; type: functional
# Gardnerella vaginalis [2] = experiment: Antibacterial activity against Gardnerella vaginalis ATCC 14018; type: functional
# Peptostreptococcus sp. = experiment: Antibacterial activity against Peptostreptococcus magnus ATCC 14956; type: functional
# Helicobacter pylori [3] = experiment: Antibacterial activity against rifampicin-resistant Helicobacter pylori CB1903 harboring rpoBD530V mutant at 1:1 compound to rifabutin molar ratio measured after 5 days in presence of rifabutin by agar dilution method; type: functional; details: CB1903, 120 h, time 5 day
# Procedure, shortened: (§1)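 Agar dilution per CLSI: two-fold serial dilutions from 100× stocks in Mueller–Hinton agar with aged (≥2 weeks) sheep blood (5% v/v). Strains were wild-type ATCC 700392 (CB1531) and derived mutants carrying defined resistance determinants. MIC was read after 5 days at 35 °C under microaerobic conditions from a campylobacter gas-generating system. Routine culture was on TSA with 5% sheep blood.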
# Phocaeicola vulgatus = experiment: Antibacterial activity against metronidazole-resistant Bacteroides vulgatus 3490; type: functional
# Gardnerella vaginalis [4] = experiment: Antibacterial activity against Gardnerella vaginalis ATCC 49145; type: functional
# Staphylococcus aureus = experiment: Antibacterial activity against Staphylococcus aureus ATCC 29213; type: functional
# Helicobacter pylori [5] = experiment: Antibacterial activity against metronidazole/rifampicin-resistant Helicobacter pylori CB1893 harboring rpoBL525I/D530N/rdxAR16S mutant at 1:1 compound to rifampicin molar ratio measured after 5 days in presence of rifampicin by agar dilution method; type: functional; details: CB1893, 120 h, time 5 day
# Procedure, shortened: (§2)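 Agar dilution MIC per CLSI. Resistant derivatives of wild-type ATCC 700392 carrying defined rpoB/rdxA mutations. Test agent combined 1:1 molar with the partner drug. Agents prepared from 100× stocks and serially 2-fold diluted into Mueller–Hinton agar containing 5% v/v aged (≥2 weeks) sheep blood. Plates incubated 5 days at 35 °C under a microaerobic atmosphere from a gas-generating system.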
# Veillonella parvula = experiment: Antibacterial activity against Veillonella parvula ATCC 17745 MMX 1272; type: functional
# Syrian golden hamster = experiment: Antibacterial activity against Clostridioides difficile UNT-103-1 infected in Syrian hamster assessed as mortality at 100 mg/kg, po administered once a daily for 5 days after 18 hrs post 10 mg/kg clindamycin treatment and measured upto 21 days; type: functional, Mesocricetus auratus; details: time <= 21 day
# Procedure, shortened: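 Male Golden Syrian hamsters (80-90 g), housed singly, were gavaged with C. difficile UNT103-1 grown in sporulation medium broth and diluted to OD600 1 in prereduced broth. […] From 18 h later, drug or vehicle was given by oral gavage once daily for 5 days. Survival was recorded through day 21.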
# [6] = test system: Porphyromonas asaccharolytica; experiment: Antibacterial activity against metronidazole-resistant Prevotella asaccharolytica MMX 3552; type: functional
# Fannyhessea vaginae = experiment: Antibacterial activity against Atopobium vaginae BAA-55; type: functional
# Helicobacter pylori [7] = experiment: Antibacterial activity against Helicobacter pylori clinical isolate USA; type: functional
# Helicobacter pylori [8] = experiment: Antibacterial activity against rifampicin-resistant Helicobacter pylori CB1614 harboring rpoBL525I/D530N at 1:1 compound to rifampicin molar ratio measured after 5 days in presence of rifampicin by agar dilution method; type: functional; details: CB1614, 120 h, time 5 day
# Procedure, shortened: (§3)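 Agar dilution per CLSI. Wild-type ATCC 700392 (CB1531) and its derivatives carry defined resistance determinants. Drugs, alone or in 1:1 molar mixtures, were diluted 2-fold from 100× stocks into Mueller–Hinton agar with aged (≥2 weeks) sheep blood (5% v/v). MIC read after 5 days at 35 °C under microaerobic conditions from a campylobacter gas-generating system.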
# Gardnerella vaginalis [9] = experiment: Antibacterial activity against Gardnerella vaginalis clinical isolate USA; type: functional
# Helicobacter pylori [10] = experiment: Antibacterial activity against metronidazole/rifampicin-resistant Helicobacter pylori CB1771 harboring rpoBL525I/D530N/rdxAE75stop mutant measured after 5 days by agar dilution method; type: functional; details: CB1771, 120 h, time 5 day; procedure, shortened: as §3
# Clostridioides difficile [11] = experiment: Antibacterial activity against Clostridioides difficile clinical isolate China; type: functional
# Helicobacter pylori [12] = experiment: Antibacterial activity against Helicobacter pylori clinical isolate China; type: functional
# Helicobacter pylori [13] = experiment: Antibacterial activity against metronidazole/rifampicin-resistant Helicobacter pylori CB1771 harboring rpoBL525I/D530N/rdxAE75stop mutant at 1:1 compound to rifampicin molar ratio measured after 5 days in presence of rifampicin by agar dilution method; type: functional; details: CB1771, 120 h, time 5 day; procedure, shortened: as §2
# Clostridioides difficile [14] = experiment: Antibacterial activity against Clostridioides difficile clinical isolate USA; type: functional
# Clostridioides difficile [15] = experiment: Antibacterial activity against fluoroquinolone-resistant Clostridioides difficile CB1941 harboring gyrAD71Y/T82A mutant at 1:1 compound to rifampicin molar ratio measured after 3 days in presence of rifampicin; type: functional; details: CB1941, 72 h, time 3 day
# Helicobacter pylori [16] = experiment: Antibacterial activity against rifampicin-resistant Helicobacter pylori CB1902 harboring rpoBV149F mutant at 1:1 compound to rifampicin molar ratio measured after 5 days in presence of rifampicin by agar dilution method; type: functional; details: CB1902, 120 h, time 5 day; procedure, shortened: as §3
# Helicobacter pylori [17] = experiment: Antibacterial activity against Helicobacter pylori ATCC 700392 at 1:1 compound to rifabutin molar ratio measured after 5 days in presence of rifabutin by agar dilution method; type: functional; details: ATCC 700392, 120 h, time 5 day
# Procedure, shortened: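 Agar dilution per CLSI. Wild-type H. pylori ATCC 700392 (CB1531). Drugs prepared from 100× stocks as 2-fold dilutions in Mueller–Hinton agar with aged (≥2 weeks) sheep blood (5% v/v). Combinations were at 1:1 molar ratio. MIC read after 5 days at 35 °C under microaerobic atmosphere from a campylobacter gas-generating system.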
# Bacteroides uniformis = experiment: Antibacterial activity against Bacteroides uniformis MMX 1277; type: functional
# Fusobacterium nucleatum = experiment: Antibacterial activity against Fusobacterium nucleatum ATCC 10953; type: functional
# Helicobacter pylori [18] = experiment: Antibacterial activity against Helicobacter pylori ATCC 700392 at 1:1 compound to rifampicin molar ratio measured after 5 days in presence of rifampicin by agar dilution method; type: functional; details: ATCC 700392, 120 h, time 5 day; procedure, shortened: as §1
# Helicobacter pylori [19] = experiment: Antibacterial activity against rifampicin resistant Helicobacter pylori harboring rpoBL525I/D530N mutant; type: functional
# Clostridioides difficile [20] = experiment: Antibacterial activity against fluoroquinolone-resistant Clostridioides difficile CB1939 at 1:1 compound to rifampicin molar ratio measured after 3 days in presence of rifampicin; type: functional; details: CB1939, 72 h, time 3 day
# Gardnerella vaginalis [21] = experiment: Antibacterial activity against Gardnerella vaginalis clinical isolate China; type: functional
# Clostridioides difficile [22] = experiment: Antibacterial activity against rifampicin/fluoroquinolone-resistant Clostridioides difficile CB1940 harboring rpoBQ489K/gyrAA118S mutant at 1:1 compound to rifampicin molar ratio measured after 3 days in presence of rifampicin; type: functional; details: CB1940, 72 h, time 3 day
# Helicobacter pylori [23] = experiment: Antibacterial activity against metronidazole-resistant Helicobacter pylori CB1573 harboring rdxAR16S mutant at 1:1 compound to rifabutin molar ratio measured after 5 days in presence of rifabutin by agar dilution method; type: functional; details: CB1573, 120 h, time 5 day; procedure, shortened: as §3
# Clostridioides difficile [24] = experiment: Antibacterial activity against rifampicin/fluoroquinolone-resistant Clostridioides difficile CB1942 harboring rpoBQ489K/gyrAD71Y/T82A mutant at 1:1 compound to rifampicin molar ratio measured after 3 days in presence of rifampicin; type: functional; details: CB1942, 72 h, time 3 day
# Clostridium sporogenes = experiment: Antibacterial activity against Clostridium sporogenes ATCC 19404; type: functional
# Actinomyces naeslundii = experiment: Antibacterial activity against Actinomyces naeslundii ATCC 1210; type: functional
# Helicobacter pylori [25] = experiment: Antibacterial activity against metronidazole-resistant Helicobacter pylori CB1573 harboring rdxAR16S mutant measured after 5 days by agar dilution method; type: functional; details: CB1573, 120 h, time 5 day; procedure, shortened: as §3
# Campylobacter gracilis = experiment: Antibacterial activity against Bacteroides gracilis ATCC 33236 MMX 1270; type: functional
# Helicobacter pylori [26] = experiment: Antibacterial activity against metronidazole/rifampicin-resistant Helicobacter pylori CB1893 harboring rpoBL525I/D530N/rdxAR16S mutant measured after 5 days by agar dilution method; type: functional; details: CB1893, 120 h, time 5 day; procedure, shortened: as §3
# Clostridioides difficile [27] = experiment: Antibacterial activity against Clostridioides difficile CB1921 ATCC BAA1382 at 1:1 compound to rifampicin molar ratio measured after 3 days in presence of rifampicin; type: functional; details: CB1921 ATCC BAA1382, 72 h, time 3 day
# Clostridioides difficile [28] = experiment: Antibacterial activity against rifampicin-resistant Clostridioides difficile CB1934 harboring rpoBQ489K mutant at 1:1 compound to rifampicin molar ratio measured after 3 days in presence of rifampicin; type: functional; details: CB1934, 72 h, time 3 day
structure (smiles),measurement,setting,value
Cc1ncc([N+](=O)[O-])n1CCO [METRONIDAZOLE],MIC,Bacteroides fragilis,> 256 mg/L
same,MIC,Clostridioides difficile [1],> 8 mg/L
same,MIC,Gardnerella vaginalis [2],4 mg/L
same,MIC,Peptostreptococcus sp.,1 mg/L
same,MIC,Helicobacter pylori [3],1 mg/L
same,MIC,Phocaeicola vulgatus,128 mg/L
same,MIC,Gardnerella vaginalis [4],4 mg/L
same,MIC,Staphylococcus aureus,> 32 mg/L
same,MIC,Helicobacter pylori [5],> 32 mg/L
same,MIC,Veillonella parvula,2 mg/L
same,Activity,Syrian golden hamster,100%
same,MIC,[6],1 mg/L
same,MIC,Fannyhessea vaginae,128 mg/L
same,MIC90,Helicobacter pylori [7],128 mg/L
same,MIC,Helicobacter pylori [8],8 mg/L
same,MIC,Gardnerella vaginalis [9],≥ 2 mg/L
same,MIC90,Gardnerella vaginalis [9],64 mg/L
same,MIC,Helicobacter pylori [10],32 mg/L
same,MIC,Clostridioides difficile [11],≤ 0.06 mg/L
same,MIC90,Clostridioides difficile [11],0.125 mg/L
same,MIC,Helicobacter pylori [12],≥ 0.25 mg/L
same,MIC90,Helicobacter pylori [12],≥ 16 mg/L
same,MIC,Helicobacter pylori [13],> 32 mg/L
same,MIC,Clostridioides difficile [14],0.12 mg/L
same,MIC,Clostridioides difficile [15],≤ 0.03 mg/L
same,MIC,Helicobacter pylori [16],8 mg/L
same,MIC,Helicobacter pylori [17],≤ 0.002 mg/L
same,MIC,Bacteroides uniformis,> 256 mg/L
same,MIC,Fusobacterium nucleatum,0.06 mg/L
same,MIC,Helicobacter pylori [18],0.5 mg/L
same,MIC,Helicobacter pylori [19],> 32 mg/L
same,MIC,Clostridioides difficile [20],≤ 0.03 mg/L
same,MIC,Gardnerella vaginalis [21],≥ 16 mg/L
same,MIC90,Gardnerella vaginalis [21],≥ 32 mg/L
same,MIC,Clostridioides difficile [22],2 mg/L
same,MIC,Helicobacter pylori [23],≤ 0.002 mg/L
same,MIC,Clostridioides difficile [24],2 mg/L
same,MIC,Clostridium sporogenes,0.06 mg/L
same,MIC,Actinomyces naeslundii,256 mg/L
same,MIC,Helicobacter pylori [25],32 mg/L
same,MIC,Campylobacter gracilis,> 256 mg/L
same,MIC,Helicobacter pylori [26],32 mg/L
same,MIC,Clostridioides difficile [27],≤ 0.03 mg/L
same,MIC,Clostridioides difficile [28],2 mg/L
